Test [1] is described as follows: Her2 expression decrease, cell viability multiplex – SKBR3 breast tumor cells, AlphaScreen, ATP viability, primary screen (AID 461).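 On Her2 level: lower value means less Her2 protein in the cells.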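 On viability: percent of carrier control wells set as 100% viability.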 The note with it: SKBR3 Her2 protein level, 18-24 h, measured here: SKBR3 viability, ATP luminescence, at 10 µM.
Test [2] deals with Receptor tyrosine-protein kinase erbB-2 (Homo sapiens) (UniProt P04626). The test is described as above. The note with it: 18-24 h, at 10 µM, stronger effect = lower value.
Test [3] can be described thus: reduced viability of SK-BR-3 breast cancer cells – cell-based, 24 h, human, pilot screen (AID 572;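 active means viability at or below 10% of carrier control in both of two separate runs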;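 further: compound exposure lasted between 18 and 24 h rather than exactly 24 h; 100% = carrier-treated control wells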). The settings on record: SK-BR-3 viability, CellTiter-Glo luminescence, at 10 µM, stronger effect = lower value.
Test [4] can be described thus: HUVEC growth inhibition – cell-based, human, primary screen (AID 575;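 active means viability at or below 30% in both replicate assays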;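 further: 100% = median of untreated cell wells with 0.1% DMSO on each plate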). The settings on record: HUVEC proliferation, CellTiter-Glo luminescence, 72 h; at 10 µM; stronger effect = lower value. The procedure, abridged:
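System: primary human umbilical vein endothelial cells; Quantity: 1250 endothelial cells in each well; Buffer or medium: supplemented EBM, 2% fetal bovine serum; Doses: one dose, 10 µM final, 0.1% DMSO; Incubation: 72 h compound incubation; Technique: ATP-based CellTiter-Glo luminescent read; Evaluation: percent of median DMSO-control luminescence; Controls: vehicle and MePR control wells.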

Test [5] can be described thus: H69AR cell proliferation blockers – human, duplicate replicates, primary screen (AID 580;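 active means viability at or under a set limit in both replicates, limit being median viability minus 3 SD, cut at about 48% in these data, passing the limit was not always enough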;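 further: 100% = mean luminescence of untreated wells and 0% = no signal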). The note with it: H69AR lung tumor cells viability, ATP luminescence, 72 h; at 10 µM; stronger effect = lower value.
Test [6] is described as follows: MRP1 drug-resistance reversers in H69AR cells – cell-based, doxorubicin co-treatment, pilot screen (AID 601;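 active means viability loss from added drug above about 55%, and viability with drug at most 40%, in both replicates, limit read from the data, passing the limit was not always enough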). The note with it: CellTiter-Glo, 72 h, at 10 µM; for differential viability (reversal): stronger effect = higher value.
Test [7] is described as follows: yeast transport mutant growth inhibition pilot in 384-well plates, post-Golgi transport modulator project (AID 636; in the data active means inhibition above about 31%). The note with it: absorbance 615 nm, about 18 h, stronger effect = higher value.
Test [8] can be described thus: growth suppression of yeast trafficking mutant, preliminary HTS, modulators of trafficking downstream of Golgi apparatus project, 1536-format plate, OD 615 nm (AID 637; in the data active means inhibition above about 30%). The settings on record: yeast transport mutant growth, absorbance 615 nm, 18 h; stronger effect = higher value.
Setting [9] is: H69AR cells + 2 uM doxorubicin, measured here: viability with 2 uM doxorubicin, stronger effect = lower value.
Setting [10] is: H69AR cells, compound alone cytotoxicity.

Activity calls are given as the source filed them.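 How the source made its calls, unless noted: active means Her2 level under about 52% in both replicate screens, with viability over 70% of control (limit read from the data); inconclusive means Her2 under the limit in one screen only, or viability under 70%; inactive means Her2 level above the set limit.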

One may read the viability as a read-out of living cells in per cent, often relative to untreated cells. The inhibition is the relative decrease from the control value, in per cent.

Sequence of Receptor tyrosine-protein kinase erbB-2 (Homo sapiens) (P04626 whole entry, looked up): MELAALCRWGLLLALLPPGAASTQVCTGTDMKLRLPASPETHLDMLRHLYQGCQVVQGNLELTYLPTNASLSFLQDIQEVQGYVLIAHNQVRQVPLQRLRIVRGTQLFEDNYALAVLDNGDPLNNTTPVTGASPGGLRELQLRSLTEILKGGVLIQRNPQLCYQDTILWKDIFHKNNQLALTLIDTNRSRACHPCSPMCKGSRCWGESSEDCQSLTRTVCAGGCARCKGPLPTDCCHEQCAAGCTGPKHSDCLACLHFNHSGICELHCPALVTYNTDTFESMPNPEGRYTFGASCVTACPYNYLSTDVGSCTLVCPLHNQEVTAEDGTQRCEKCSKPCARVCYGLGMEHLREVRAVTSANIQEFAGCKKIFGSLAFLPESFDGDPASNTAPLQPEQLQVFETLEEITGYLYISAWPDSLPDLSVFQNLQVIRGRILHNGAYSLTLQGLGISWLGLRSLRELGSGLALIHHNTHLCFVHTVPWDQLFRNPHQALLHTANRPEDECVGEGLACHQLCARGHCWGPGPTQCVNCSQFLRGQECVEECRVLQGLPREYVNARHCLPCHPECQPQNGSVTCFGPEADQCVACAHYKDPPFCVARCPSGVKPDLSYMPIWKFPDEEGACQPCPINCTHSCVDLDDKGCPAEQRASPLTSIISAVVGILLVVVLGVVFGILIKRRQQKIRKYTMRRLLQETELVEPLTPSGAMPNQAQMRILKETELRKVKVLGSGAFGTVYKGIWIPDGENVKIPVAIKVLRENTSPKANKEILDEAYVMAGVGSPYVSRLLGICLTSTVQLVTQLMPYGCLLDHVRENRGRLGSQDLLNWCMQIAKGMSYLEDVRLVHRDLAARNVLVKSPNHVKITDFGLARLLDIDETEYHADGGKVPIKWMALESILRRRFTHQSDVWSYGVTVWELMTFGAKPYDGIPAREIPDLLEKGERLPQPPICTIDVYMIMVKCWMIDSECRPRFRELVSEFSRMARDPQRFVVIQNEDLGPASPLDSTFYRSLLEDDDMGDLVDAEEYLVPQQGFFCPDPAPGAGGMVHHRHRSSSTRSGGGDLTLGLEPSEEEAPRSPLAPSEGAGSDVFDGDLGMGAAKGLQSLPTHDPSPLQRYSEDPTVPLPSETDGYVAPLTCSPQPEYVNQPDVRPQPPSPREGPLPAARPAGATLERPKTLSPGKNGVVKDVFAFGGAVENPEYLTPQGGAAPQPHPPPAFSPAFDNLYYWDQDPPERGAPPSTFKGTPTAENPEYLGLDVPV

Turning to `O=C(Nc1cccc(O)c1)c1ccccc1`, the viability in test [1] is 93%; in test [3], 93% (inactive); in test [4], 78% (inactive); in test [5] it was 95.2% (inactive); in test [6] (setting [9]), 103%; in test [6] (setting [10]), 95.2%. Further, the Her2 level in test [2] is 123% (inactive). For the same compound, the differential viability (reversal) in test [6] (H69AR cells + 2 uM doxorubicin) was -7.51% (inactive). Further, the results for the inhibition in test [7] and in test [8] were -5% (inactive) and -7.05% (inactive), respectively.

Take `CC1(c2ccc(Cl)cc2)NC(=O)N(CC(=O)NC(=O)NCc2ccco2)C1=O` (stereo not given): the viability in test [1] was 96%; in test [3] it was 96% (inactive); in test [4], 61.5% (inactive); in test [5], 107% (inactive); in test [6] (setting [9]), 81%; in test [6] (setting [10]) it was 107%. Besides, in test [2], the Her2 level was 80.5% (inactive). Further, in test [6] (H69AR cells + 2 uM doxorubicin), the differential viability (reversal) is 26.4% (inactive). The inhibition is -3.82% (inactive) in test [7] and -0.33% (inactive) in test [8].

On to `Cc1nc2sc(C(c3cccc(F)c3)N3CCCCC3)c(O)n2n1` (stereo not given), for which the viability was 109% in test [1]; 109% (inactive) in test [3]; 95.1% (inactive) in test [4]; 99.5% (inactive) in test [5]; 88.6% in test [6] (setting [9]); 99.5% in test [6] (setting [10]). The Her2 level in test [2] is 80% (inactive). Further, the differential viability (reversal) in test [6] (H69AR cells + 2 uM doxorubicin) is 10.9% (inactive). For the same compound, the inhibition in test [7] was -4.79% (inactive); in test [8] it was -4.92% (inactive).

As for `Cc1cc2c(=O)n(CC(=O)N3CCN(c4ccccc4)CC3)cnc2s1`, the viability is 92% in test [1]; 92% (inactive) in test [3]; 100% (inactive) in test [4]; 96.5% (inactive) in test [5]; 88.2% in test [6] (setting [9]); 96.5% in test [6] (setting [10]). In test [2], the Her2 level was 78% (inactive). The differential viability (reversal) in test [6] (H69AR cells + 2 uM doxorubicin) was 8.25% (inactive). Also, the inhibition in test [7] was -2.11% (inactive); in test [8] it was 0.18% (inactive).

`O=C1NC2=C(C(=O)CCC2)C(c2ccc3ncccc3c2)N1` (stereo not given): the viability in test [1] is 106%; in test [3], 106% (inactive); in test [4] it was 115% (inactive); in test [5], 98.4% (inactive); in test [6] (setting [9]) it was 85.8%; in test [6] (setting [10]) it was 98.4%. Besides, the Her2 level in test [2] is 91% (inactive). Besides, the differential viability (reversal) in test [6] (H69AR cells + 2 uM doxorubicin) was 12.6% (inactive). Further, the inhibition in test [7] is -1.64% (inactive); in test [8], 1.9% (inactive).

In the case of `Cc1cc(C)c2[nH]c(=O)c(C(c3nnnn3Cc3ccc4c(c3)OCO4)N3CCC(C)CC3)cc2c1` (stereo not given), the viability in test [1] is 90%; in test [3], 90% (inactive); in test [4], 84.4% (inactive); in test [5] it was 86.7% (inactive); in test [6] (setting [9]), 93.1%; in test [6] (setting [10]), 86.7%. The Her2 level in test [2] is 106% (inactive). For the same compound, in test [6] (H69AR cells + 2 uM doxorubicin), the differential viability (reversal) was -6.47% (inactive). The inhibition was -4.67% (inactive) in test [7] and -6.83% (inactive) in test [8].

In the case of `COC(=O)c1ccccc1S(=O)(=O)NC(=O)c1ccccc1`, the viability is 107% in test [1]; 107% (inactive) in test [3]; 107% (inactive) in test [4]; 88.2% (inactive) in test [5]; 82.5% in test [6] (setting [9]); 88.2% in test [6] (setting [10]). Moreover, the Her2 level in test [2] is 74% (inactive). Besides, the differential viability (reversal) in test [6] (H69AR cells + 2 uM doxorubicin) is 5.66% (inactive). For the same compound, the values for the inhibition in test [7] and in test [8] were -1.82% (inactive) and -3.81% (inactive), respectively.

Take `Cc1c(NC(=O)CSc2nnc3sc4ccccc4n23)c(=O)n(-c2ccccc2)n1C`: the viability in test [1] was 94%; in test [3] it was 94% (inactive); in test [4], 106% (inactive); in test [5], 90.4% (inactive); in test [6] (setting [9]) it was 89.6%; in test [6] (setting [10]), 90.4%. Also, in test [2], the Her2 level is 92.5% (inactive). For the same compound, in test [6] (H69AR cells + 2 uM doxorubicin), the differential viability (reversal) is 0.76% (inactive). Further, the inhibition is 0.65% (inactive) in test [7] and -2.79% (inactive) in test [8].

Regarding `Cc1ccccc1-c1nc(CN2CCC(C(=O)NCCCN3CCOCC3)CC2)c(C)o1`, the viability in test [1] is 86.5%; in test [3], 86.5% (inactive); in test [4], 74% (inactive); in test [5], 97.2% (inactive); in test [6] (setting [9]), 91.9%; in test [6] (setting [10]), 97.2%. Moreover, the Her2 level in test [2] was 107% (inactive). Further, the differential viability (reversal) in test [6] (H69AR cells + 2 uM doxorubicin) was 5.29% (inactive). In addition, the inhibition in test [7] is 1.58% (inactive); in test [8], -4.29% (inactive).

Consider `CCOc1ccccc1C1NC(=O)NC(C)=C1C(=O)OC1CCCC1C` (stereo not given), for which the viability in test [1] was 94.5%; in test [3] it was 94.5% (inactive); in test [4] it was 82.5% (inactive); in test [5], 78.1% (inactive); in test [6] (setting [9]), 75.8%; in test [6] (setting [10]), 78.1%. The Her2 level in test [2] was 69% (inactive). Also, the differential viability (reversal) in test [6] (H69AR cells + 2 uM doxorubicin) was 2.33% (inactive). For the same compound, the inhibition in test [7] is -1.73% (inactive); in test [8], 0.81% (inactive).

In the case of `N[C@@H](Cc1ccccc1)c1nnc2sc(SCc3ccccc3)nn12`, the viability was 90% in test [1]; 90% (inactive) in test [3]; 85.2% (inactive) in test [4]; 87.9% (inactive) in test [5]; 76.4% in test [6] (setting [9]); 87.9% in test [6] (setting [10]). Moreover, the Her2 level in test [2] was 84.5% (inactive). Further, the differential viability (reversal) in test [6] (H69AR cells + 2 uM doxorubicin) is 11.5% (inactive). In addition, the inhibition in test [7] is -3.07% (inactive); in test [8] it was 0.48% (inactive).

Regarding `COCCN1Cc2cccc(C(=O)Nc3cccnc3)c2C1=O`, the viability in test [1] was 106%; in test [3], 106% (inactive); in test [4] it was 102% (inactive); in test [5], 93.5% (inactive); in test [6] (setting [9]), 98.4%; in test [6] (setting [10]), 93.5%. Further, the Her2 level in test [2] is 81% (inactive). The differential viability (reversal) in test [6] (H69AR cells + 2 uM doxorubicin) is -4.91% (inactive). The inhibition in test [7] was -6.71% (inactive); in test [8] it was 1.9% (inactive).

Regarding `CCn1c(=O)n(CC(=O)N(C)Cc2ccccc2)c(=O)c2ccccc21`, the viability in test [1] was 110%; in test [3] it was 110% (inactive); in test [4], 75.7% (inactive); in test [5] it was 91.8% (inactive); in test [6] (setting [9]), 90.8%; in test [6] (setting [10]) it was 91.8%. In addition, the Her2 level in test [2] was 93.5% (inactive). Moreover, the differential viability (reversal) in test [6] (H69AR cells + 2 uM doxorubicin) was 1.03% (inactive). Moreover, the inhibition in test [7] is 1.18% (inactive); in test [8], -0.48% (inactive).

Regarding `COc1ccc(-c2cc(C(F)F)n3ncc(C(=O)NCC4CCCO4)c3n2)cc1` (stereo not given), the viability in test [1] is 92%; in test [3] it was 92% (inactive); in test [4], 82.7% (inactive); in test [5], 73.6% (inactive); in test [6] (setting [9]) it was 77.2%; in test [6] (setting [10]), 73.6%. The Her2 level in test [2] was 89% (inactive). Besides, in test [6] (H69AR cells + 2 uM doxorubicin), the differential viability (reversal) is -3.58% (inactive). Further, the inhibition in test [7] was -0.79% (inactive); in test [8], 4.35% (inactive).
